Data as given in ChEMBL document CHEMBL1140989, “Synthesis, penetrability and intracellular targeting of fluorescein-tagged peptoids and peptide-peptoid hybrids” (Bioorg Med Chem, 2009).
Square brackets hold non-standard residues; d marks the D form. Peptide text beside a SMILES is read from it. * marks the point of attachment. X1 = O=C(O)c1cc(C(=O)*)ccc1-c1c2ccc(=O)cc-2oc2cc(O)ccc12; Gly(N-(CH2)6NH2) = NCCCCCCNCC(=O)O; Ahx = NCCCCCC(=O)O

Columns and labels:
Type in all cases: cell-based
K562 = assay: Cytotoxicity against human K562 cells after 24 hrs by MTT assay; details: k562, 24 h
Outline: (§1)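 Cells kept in 10 µM peptoid in medium. Viability read by MTT 24 h after compound addition, absorbance at 570 nm.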

HeLa = assay: Cytotoxicity against human HeLa cells after 24 hrs by MTT assay; outline: as §1
L929 = assay: Cytotoxicity against mouse L929 cells after 24 hrs by MTT assay; details: l929, 24 h; outline: as §1

Measured: Activity

NCCCCCCN(CC(N)=O)C(=O)CN(CCCCCCN)C(=O)CN(CCCCCCN)C(=O)CCCCCNC(=O)c1ccc(-c2c3ccc(=O)cc-3oc3cc(O)ccc23)c(C(=O)O)c1
Non-toxic: all assays above

NCCCCCCN(CC(N)=O)C(=O)CCCCCNC(=O)c1ccc(-c2c3ccc(=O)cc-3oc3cc(O)ccc23)c(C(=O)O)c1
Non-toxic: all assays above

NCCCCCCN(CC(N)=O)C(=O)CN(CCCCCCN)C(=O)CN(CCCCCCN)C(=O)CN(CCCCCCN)C(=O)CN(CCCCCCN)C(=O)CCCCCNC(=O)c1ccc(-c2c3ccc(=O)cc-3oc3cc(O)ccc23)c(C(=O)O)c1
Non-toxic: all assays above

NCCCCCCN(CC(N)=O)C(=O)CN(CCCCCCN)C(=O)CN(CCCCCCN)C(=O)CN(CCCCCCN)C(=O)CN(CCCCCCN)C(=O)CN(CCCCCCN)C(=O)CN(CCCCCCN)C(=O)CCCCCNC(=O)c1ccc(-c2c3ccc(=O)cc-3oc3cc(O)ccc23)c(C(=O)O)c1 ({X1-Ahx}-[Gly(N-(CH2)6NH2)][Gly(N-(CH2)6NH2)][Gly(N-(CH2)6NH2)][Gly(N-(CH2)6NH2)][Gly(N-(CH2)6NH2)][Gly(N-(CH2)6NH2)][Gly(N-(CH2)6NH2)]-NH2)
Non-toxic: all assays above
